pIC50, pKd: −log10 of the molar value.
Columns and labels:
[1] = AUC in rat plasma at 25 mg/kg, po after 72 hrs; type: ADME, organism-based; set-up: time < 72 hr, dose 25 mg/kg, route oral
In short: (§1)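 Oral dosing as a solution in MEPC: rat 25 mg/kg, dog 1 mg/kg. Blood and plasma collected separately over 0−72 h and AUC computed for each matrix.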

Cytochrome P450 2C8 = biological target: T1, Cytochrome P450 2C8 (Homo sapiens, UniProt P10632); experiment: Inhibition of CYP2C8 (unknown origin); type: ADME
T1 sequence (P10632 whole entry): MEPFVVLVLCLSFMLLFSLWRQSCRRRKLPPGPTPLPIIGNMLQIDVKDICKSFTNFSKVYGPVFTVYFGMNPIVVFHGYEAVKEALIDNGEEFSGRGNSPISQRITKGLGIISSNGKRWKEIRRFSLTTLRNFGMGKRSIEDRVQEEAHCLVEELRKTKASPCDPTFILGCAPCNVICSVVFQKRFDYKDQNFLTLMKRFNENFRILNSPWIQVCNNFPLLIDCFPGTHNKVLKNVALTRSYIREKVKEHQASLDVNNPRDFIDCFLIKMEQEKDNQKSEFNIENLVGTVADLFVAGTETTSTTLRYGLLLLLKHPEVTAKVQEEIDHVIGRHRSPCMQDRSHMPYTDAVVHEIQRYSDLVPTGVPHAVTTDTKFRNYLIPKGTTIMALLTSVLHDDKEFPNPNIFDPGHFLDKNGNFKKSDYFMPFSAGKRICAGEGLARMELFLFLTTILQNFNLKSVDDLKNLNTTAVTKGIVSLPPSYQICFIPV

Cytochrome P450 2D6 = Cytochrome P450 2D6 (Homo sapiens, UniProt P10635); experiment: Inhibition of CYP2D6 (unknown origin); type: ADME
[2] = biological target: T2, Broad substrate specificity ATP-binding cassette transporter ABCG2 (Homo sapiens, UniProt Q9UNQ0); experiment: Inhibition of BCRP (unknown origin) expressed in T8 cells using Bodipy FL-prazosin substrate; type: ADME, cell-based
T2 sequence (Q9UNQ0 whole entry): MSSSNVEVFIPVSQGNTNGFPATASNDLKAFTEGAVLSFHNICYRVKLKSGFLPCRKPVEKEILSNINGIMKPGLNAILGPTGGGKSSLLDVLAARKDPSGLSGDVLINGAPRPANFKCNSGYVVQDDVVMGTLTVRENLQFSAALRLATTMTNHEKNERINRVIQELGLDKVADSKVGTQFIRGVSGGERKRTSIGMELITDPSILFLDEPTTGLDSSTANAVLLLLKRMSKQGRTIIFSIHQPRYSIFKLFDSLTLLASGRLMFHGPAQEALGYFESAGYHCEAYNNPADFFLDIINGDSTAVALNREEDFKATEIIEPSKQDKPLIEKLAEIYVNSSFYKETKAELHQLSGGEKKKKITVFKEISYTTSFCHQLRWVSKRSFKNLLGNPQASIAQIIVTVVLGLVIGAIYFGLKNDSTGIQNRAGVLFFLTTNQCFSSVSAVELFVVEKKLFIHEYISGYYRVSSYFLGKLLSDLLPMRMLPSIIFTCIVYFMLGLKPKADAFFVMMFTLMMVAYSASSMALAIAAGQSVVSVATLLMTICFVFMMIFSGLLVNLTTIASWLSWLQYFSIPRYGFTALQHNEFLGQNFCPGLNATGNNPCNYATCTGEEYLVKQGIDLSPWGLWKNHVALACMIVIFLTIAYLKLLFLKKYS
In short: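 BCRP activity in T8 cells, measured with Bodipy FL-prazosin as substrate; IC50 reported.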

Cytochrome P450 2C19 = Cytochrome P450 2C19 (Homo sapiens, UniProt P33261); experiment: Inhibition of […] (unknown origin); type: ADME
[3] = biological target: T3, Solute carrier organic anion transporter family member 1B1 (Homo sapiens, UniProt Q9Y6L6); experiment: Inhibition of OATP1B1 (unknown origin) expressed in HEK293 cells using [3H]estradiol-17beta-glucuronide substrate; type: ADME, cell-based
T3 sequence (Q9Y6L6 whole entry): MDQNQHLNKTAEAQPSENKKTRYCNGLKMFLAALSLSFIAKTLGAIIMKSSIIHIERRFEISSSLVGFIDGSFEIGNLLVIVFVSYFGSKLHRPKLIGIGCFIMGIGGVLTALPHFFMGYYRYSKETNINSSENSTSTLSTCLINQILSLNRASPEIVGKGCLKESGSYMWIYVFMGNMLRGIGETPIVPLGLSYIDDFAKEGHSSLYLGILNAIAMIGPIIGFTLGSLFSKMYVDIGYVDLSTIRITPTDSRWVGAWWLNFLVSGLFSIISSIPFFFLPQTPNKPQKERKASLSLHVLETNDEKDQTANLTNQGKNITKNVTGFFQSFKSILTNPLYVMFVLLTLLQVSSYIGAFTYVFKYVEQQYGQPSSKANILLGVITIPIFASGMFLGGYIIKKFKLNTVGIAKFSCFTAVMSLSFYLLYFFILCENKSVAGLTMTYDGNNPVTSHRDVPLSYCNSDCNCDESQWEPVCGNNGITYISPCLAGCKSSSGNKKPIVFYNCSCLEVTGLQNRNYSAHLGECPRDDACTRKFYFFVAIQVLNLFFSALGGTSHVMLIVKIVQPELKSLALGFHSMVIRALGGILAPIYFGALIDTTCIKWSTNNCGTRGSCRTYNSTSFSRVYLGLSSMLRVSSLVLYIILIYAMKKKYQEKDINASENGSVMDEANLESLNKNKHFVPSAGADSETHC
In short: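 Recombinant OATP1B1 or OATP1B3 expressed in HEK293 cells, with [3H]estradiol-17β-glucuronide as substrate; IC50 determined.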

Bile salt export pump = Bile salt export pump (Homo sapiens, UniProt O95342); experiment: Inhibition of BSEP (unknown origin) expressed in HEK293 cells using [3H]taurocholic acid substrate; type: ADME, cell-based
In short: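 BSEP activity in HEK293 cells, measured with [3H]taurocholic acid uptake as substrate; IC50 reported.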

[4] = biological target: Peptidyl-prolyl cis-trans isomerase F, mitochondrial (Homo sapiens, UniProt P30405); experiment: Binding affinity to human cyclophilin F by surface plasmon resonance method
In short: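 Surface plasmon resonance with biotinylated cyclophilin protein, single-cycle kinetics. Running buffer 10 mM HEPES pH 7.4, 150 mM NaCl, 0.05% P20, 3% DMSO, with inhibitor present. Compound injected at several concentrations, 1 min contact each at 50 μL/min, then 10 min final dissociation. kon, koff and KD obtained from a 1:1 binding model fit.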

[5] = AUC in dog plasma at 1 mg/kg, po after 72 hrs; type: ADME, organism-based, Canis lupus familiaris; set-up: time < 72 hr, dose 1 mg/kg, route oral; in short: as §1
[6] = biological target: ATP-dependent translocase ABCB1 (Homo sapiens, UniProt P08183); experiment: Inhibition of MDR1 (unknown origin) expressed in MDA T0.3 cells using rhodamine 123 substrate; type: ADME, cell-based
In short: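 MDR1 activity in MDA T0.3 cells, measured with rhodamine 123 as substrate; IC50 reported.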

Cytochrome P450 3A4 = Cytochrome P450 3A4 (Homo sapiens, UniProt P08684); experiment: Inhibition of CYP3A4 (unknown origin); type: ADME
Chain of Cytochrome P450 3A4 (P08684 whole entry): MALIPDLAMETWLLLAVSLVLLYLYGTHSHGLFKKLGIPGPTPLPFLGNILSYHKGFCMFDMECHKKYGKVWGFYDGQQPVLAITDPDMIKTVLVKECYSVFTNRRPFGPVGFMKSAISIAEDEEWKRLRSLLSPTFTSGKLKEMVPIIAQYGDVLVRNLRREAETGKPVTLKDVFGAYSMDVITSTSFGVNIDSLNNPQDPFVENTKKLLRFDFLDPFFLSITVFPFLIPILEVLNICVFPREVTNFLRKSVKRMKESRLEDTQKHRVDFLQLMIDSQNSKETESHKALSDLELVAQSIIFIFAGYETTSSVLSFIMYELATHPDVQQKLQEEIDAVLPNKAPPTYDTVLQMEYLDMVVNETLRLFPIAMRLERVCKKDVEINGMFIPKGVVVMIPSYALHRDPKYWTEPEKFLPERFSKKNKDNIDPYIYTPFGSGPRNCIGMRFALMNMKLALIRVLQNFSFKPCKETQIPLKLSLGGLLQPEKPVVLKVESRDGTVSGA

Chain of Peptidyl-prolyl cis-trans isomerase F, mitochondrial (P30405 whole entry): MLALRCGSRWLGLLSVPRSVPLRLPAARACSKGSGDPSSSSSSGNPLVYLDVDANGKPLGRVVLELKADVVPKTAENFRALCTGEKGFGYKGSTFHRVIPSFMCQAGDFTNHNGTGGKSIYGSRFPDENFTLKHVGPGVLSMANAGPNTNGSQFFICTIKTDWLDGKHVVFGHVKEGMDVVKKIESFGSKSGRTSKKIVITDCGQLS
Chain of ATP-dependent translocase ABCB1 (P08183 whole entry): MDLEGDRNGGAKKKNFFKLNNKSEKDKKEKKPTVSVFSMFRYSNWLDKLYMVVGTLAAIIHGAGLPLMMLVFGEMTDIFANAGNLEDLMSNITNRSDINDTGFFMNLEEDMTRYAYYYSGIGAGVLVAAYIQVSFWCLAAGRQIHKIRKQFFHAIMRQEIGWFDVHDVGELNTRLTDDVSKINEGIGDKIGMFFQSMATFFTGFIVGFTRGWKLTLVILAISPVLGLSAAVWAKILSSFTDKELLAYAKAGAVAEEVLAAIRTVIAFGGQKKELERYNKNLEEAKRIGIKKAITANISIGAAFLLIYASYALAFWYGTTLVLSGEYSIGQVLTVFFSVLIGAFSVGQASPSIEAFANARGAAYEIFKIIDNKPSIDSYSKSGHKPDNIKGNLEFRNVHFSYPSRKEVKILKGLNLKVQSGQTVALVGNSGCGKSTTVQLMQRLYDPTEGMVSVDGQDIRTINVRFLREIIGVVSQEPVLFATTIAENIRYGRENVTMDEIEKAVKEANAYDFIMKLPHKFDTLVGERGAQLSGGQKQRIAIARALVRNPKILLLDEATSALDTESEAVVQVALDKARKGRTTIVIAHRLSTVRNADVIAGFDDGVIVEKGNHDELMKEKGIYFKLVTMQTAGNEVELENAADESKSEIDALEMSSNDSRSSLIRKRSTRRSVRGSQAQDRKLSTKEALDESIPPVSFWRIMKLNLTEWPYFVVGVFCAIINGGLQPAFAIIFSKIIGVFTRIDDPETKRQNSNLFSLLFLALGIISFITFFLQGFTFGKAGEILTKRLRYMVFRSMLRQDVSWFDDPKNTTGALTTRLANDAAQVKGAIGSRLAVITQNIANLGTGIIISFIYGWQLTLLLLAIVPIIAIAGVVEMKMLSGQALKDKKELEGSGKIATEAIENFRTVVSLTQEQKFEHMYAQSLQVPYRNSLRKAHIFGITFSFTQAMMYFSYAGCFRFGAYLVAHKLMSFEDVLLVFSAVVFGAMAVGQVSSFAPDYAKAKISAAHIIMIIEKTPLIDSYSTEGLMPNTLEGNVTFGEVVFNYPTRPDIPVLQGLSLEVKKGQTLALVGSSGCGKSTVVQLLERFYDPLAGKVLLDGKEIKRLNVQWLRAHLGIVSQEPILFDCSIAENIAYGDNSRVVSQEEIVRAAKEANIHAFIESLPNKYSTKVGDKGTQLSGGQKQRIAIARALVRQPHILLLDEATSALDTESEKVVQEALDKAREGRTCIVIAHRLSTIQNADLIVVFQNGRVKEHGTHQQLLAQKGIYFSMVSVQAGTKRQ
Chain of Bile salt export pump (O95342 whole entry): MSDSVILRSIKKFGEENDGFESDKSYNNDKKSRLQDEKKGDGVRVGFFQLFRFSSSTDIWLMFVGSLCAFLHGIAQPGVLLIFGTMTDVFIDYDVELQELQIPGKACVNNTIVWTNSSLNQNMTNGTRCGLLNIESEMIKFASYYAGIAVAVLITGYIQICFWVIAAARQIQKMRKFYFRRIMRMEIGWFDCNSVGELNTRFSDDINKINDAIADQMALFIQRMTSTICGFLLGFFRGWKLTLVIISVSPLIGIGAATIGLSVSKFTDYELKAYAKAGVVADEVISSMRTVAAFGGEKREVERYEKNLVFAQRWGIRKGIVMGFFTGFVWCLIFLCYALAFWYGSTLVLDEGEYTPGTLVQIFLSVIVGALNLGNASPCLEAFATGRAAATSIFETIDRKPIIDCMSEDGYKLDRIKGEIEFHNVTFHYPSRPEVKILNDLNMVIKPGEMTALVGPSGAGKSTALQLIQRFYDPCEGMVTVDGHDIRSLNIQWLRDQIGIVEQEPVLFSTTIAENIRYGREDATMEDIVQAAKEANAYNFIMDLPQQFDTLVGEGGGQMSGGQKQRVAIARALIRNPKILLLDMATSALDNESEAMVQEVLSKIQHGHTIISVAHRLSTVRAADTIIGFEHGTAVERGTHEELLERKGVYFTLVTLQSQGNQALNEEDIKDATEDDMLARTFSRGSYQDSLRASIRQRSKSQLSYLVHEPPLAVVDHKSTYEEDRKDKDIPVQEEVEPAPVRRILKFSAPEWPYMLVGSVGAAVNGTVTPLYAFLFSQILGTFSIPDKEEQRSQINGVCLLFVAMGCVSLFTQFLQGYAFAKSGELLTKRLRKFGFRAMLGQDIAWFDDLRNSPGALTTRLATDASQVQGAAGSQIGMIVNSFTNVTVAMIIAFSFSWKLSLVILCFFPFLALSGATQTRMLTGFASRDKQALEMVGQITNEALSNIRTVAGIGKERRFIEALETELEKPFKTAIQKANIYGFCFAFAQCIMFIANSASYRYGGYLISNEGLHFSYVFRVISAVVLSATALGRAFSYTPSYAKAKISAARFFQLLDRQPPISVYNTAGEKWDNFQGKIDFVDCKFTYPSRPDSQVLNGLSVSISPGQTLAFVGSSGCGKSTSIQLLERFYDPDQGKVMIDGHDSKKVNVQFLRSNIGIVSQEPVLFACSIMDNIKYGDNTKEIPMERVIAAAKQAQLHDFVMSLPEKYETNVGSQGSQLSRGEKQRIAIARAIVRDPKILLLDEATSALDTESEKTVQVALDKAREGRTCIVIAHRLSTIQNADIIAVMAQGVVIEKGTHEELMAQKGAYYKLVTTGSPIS
Chain of Cytochrome P450 2C19 (P33261 whole entry): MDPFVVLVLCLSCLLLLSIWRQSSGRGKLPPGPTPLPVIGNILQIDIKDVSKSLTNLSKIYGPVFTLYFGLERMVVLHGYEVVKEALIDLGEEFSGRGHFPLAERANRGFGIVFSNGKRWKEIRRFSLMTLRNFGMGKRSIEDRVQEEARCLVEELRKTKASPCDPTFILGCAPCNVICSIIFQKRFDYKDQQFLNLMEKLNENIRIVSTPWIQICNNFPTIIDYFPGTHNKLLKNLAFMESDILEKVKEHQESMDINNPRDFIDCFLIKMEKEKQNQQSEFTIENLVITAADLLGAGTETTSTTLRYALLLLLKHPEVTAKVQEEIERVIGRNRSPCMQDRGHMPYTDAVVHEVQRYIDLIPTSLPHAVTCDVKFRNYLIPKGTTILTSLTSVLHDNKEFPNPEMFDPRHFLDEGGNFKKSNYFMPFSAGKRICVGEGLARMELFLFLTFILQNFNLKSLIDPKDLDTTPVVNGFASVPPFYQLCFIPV
Chain of Cytochrome P450 2D6 (P10635 whole entry): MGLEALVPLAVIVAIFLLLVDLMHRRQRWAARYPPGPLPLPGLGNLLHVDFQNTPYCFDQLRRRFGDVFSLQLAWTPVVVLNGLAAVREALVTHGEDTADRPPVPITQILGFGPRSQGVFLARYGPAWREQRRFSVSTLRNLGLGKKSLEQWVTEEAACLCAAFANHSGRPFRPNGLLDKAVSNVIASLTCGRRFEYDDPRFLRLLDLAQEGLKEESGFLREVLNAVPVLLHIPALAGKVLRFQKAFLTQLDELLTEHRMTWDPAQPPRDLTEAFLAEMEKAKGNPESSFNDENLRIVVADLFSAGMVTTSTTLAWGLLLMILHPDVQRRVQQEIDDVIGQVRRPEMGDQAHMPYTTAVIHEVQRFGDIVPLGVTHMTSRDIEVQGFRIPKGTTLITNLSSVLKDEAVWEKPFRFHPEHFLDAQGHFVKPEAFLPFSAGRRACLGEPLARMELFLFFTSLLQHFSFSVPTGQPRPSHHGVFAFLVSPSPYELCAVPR

AUC at 72 h [1] [nM·h]	pIC50 (Cytochrome P450 2C8)	pIC50 (Cytochrome P450 2D6)	pIC50 [2]	pIC50 (Cytochrome P450 2C19)	pIC50 [3]	pKd [4]	AUC at 72 h [5] [nM·h]	pIC50 [6]	pIC50 (Cytochrome P450 3A4)	Compound	pIC50 (Bile salt export pump)
5800	< 4.40	< 4.40	< 4.60	< 4.40	5.92	9.05	900	5.20	< 4.40	C/C=C/C[C@@H](C)[C@@H](O)[C@H]1C(=O)N[C@@H](CC)C(=O)N(C)[C@H](C)C(=O)N(C)[C@@H]([C@@H](C)CN2CCN(CCOC)CC2)C(=O)N[C@@H](C(C)C)C(=O)N(C)[C@@H](CC(C)C)C(=O)N[C@@H](C)C(=O)N[C@H](C)C(=O)N(C)[C@@H](CC(C)C)C(=O)N(C)[C@@H](CC(C)C)C(=O)N(C)[C@@H](C(C)C)C(=O)N1C	5.80
2300	–	–	5.60	–	6.74	9.00	400	6.23	–	C/C=C/C[C@@H](C)[C@@H](O)[C@H]1C(=O)N[C@@H](CC)C(=O)N(C)[C@H](C)C(=O)N(CC)[C@@H](C(C)C)C(=O)N[C@@H](C(C)C)C(=O)N(C)[C@@H](CC(C)C)C(=O)N[C@@H](C)C(=O)N[C@H](C)C(=O)N(C)[C@@H](CC(C)C)C(=O)N(C)[C@@H](CC(C)C)C(=O)N(C)[C@@H](C(C)C)C(=O)N1C [ALISPORIVIR]	6.96

Reference: ChEMBL document CHEMBL3351593, “Potent nonimmunosuppressive cyclophilin inhibitors with improved pharmaceutical properties and decreased transporter inhibition” (J Med Chem, 2014)
